LYP act: increases human PTPN22 phosphatase activity; activation, % at 2 µM; 96,000 tested, 0.11% active; recombinant LYP, DiFMUP fluorescence; 0 = plate median, 100 = signal doubled; Q9Y2R2;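 active means activation at 2 µM above a set limit, the mean plus 5 SD, cut at about 37% in these data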
Rev-RRE block: HIV Rev-RRE protein-RNA interaction inhibition. inhibition, % at 8 µM. P05866. 97,000 tested, 0.79% active. Rev peptide-RRE RNA binding, FRET;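 active means inhibition above the screen-wide mean plus 3 SD, cut at about 35% in these data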
Target sequence (P05866 whole entry, looked up): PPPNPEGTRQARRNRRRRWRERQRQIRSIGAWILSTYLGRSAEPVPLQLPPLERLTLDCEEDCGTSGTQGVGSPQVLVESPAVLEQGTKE
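Material: labelled RRE RNA duplex and labelled Rev peptide / Buffer or medium: HEPES pH 7.5 salt buffer with EDTA / Compound dosing: single point, 8 µM final nominal compound concentration / Benchmarks: DMSO low control, neomycin B high control / Timing: 5 min preincubation and 15 min binding, 25 °C / Technique: FRET fluorescence readout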
FAK inh: FAK (human) kinase inhibition; biochemical FAK kinase activity assay; inhibition, %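 (tested at 7 µM)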; 97,000 tested, 0.84% active; AID 727; in the data active means inhibition above about 19%
LYP inh 2: blocks human PTPN22 phosphatase activity | Q9Y2R2 | recombinant LYP catalytic domain, DiFMUP fluorescence | inhibition, % at 2 µM | 96,000 tested, 0.21% active | AID 640;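 active means inhibition at 2 µM at or above a set limit, the screen mean plus 3 SD, cut at about 24% in these data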
Numbers stand for hits; . = inactive; [ ] = another dose, or the depositor's remark. Shown are actives, neighbours in structure and some others; about 1.8% of the full set was active somewhere.

SMILES	LYP act	Rev-RRE block	FAK inh	LYP inh 2
COC(=O)c1cc(C#N)c(Oc2ccc(F)cc2)nc1C	.	.	.	.
CN1CCC2(CC1)C1CN(C)CC=C1C(C#N)=C(N)C2(C#N)C#N (centres undefined)	.	74	.	.
O=C(N/N=C/c1ccc(-c2cccc(C(F)(F)F)c2)o1)c1ccccc1Br	.	60	.	.
O=c1cc(-c2cccs2)oc2ccc(Cl)cc12	.	.	.	.
CCc1nnc(NS(=O)(=O)c2ccc(NC(=S)NC(=O)/C=C/c3ccc(C(C)C)cc3)cc2)s1	.	.	.	33
O=c1c(/C=C(\O)c2ccccc2)nc2ccccc2n1-c1ccccc1	.	98[fluorescence artefact?]	.	.
Cc1cc(=O)[nH]c(SCC(=O)Nc2ccc(C(=O)O)cc2)n1	.	.	.	.
CCOC(=O)c1cc(NC(=O)CSc2nnc(CN3CCOCC3)n2C)ccc1Cl	.	.	.	.
COc1cccc(CN2CCN(C(=O)c3ccco3)CC2)c1OC	.	.	.	.
C=CCNC(=S)NNC(=O)c1cccn(Cc2ccc(Cl)cc2Cl)c1=O	.	.	.	49
Cc1cc(C2C(C#N)=C(N)OC3=C2C(=O)CCC3)c(C)s1 (centres undefined)	.	.	.	.
O=C(c1ccc(C(=O)N2CCCc3ccccc32)s1)N1CCCc2ccccc21	.	.	.	.
C=CCOc1cccc(C2C(C(=O)c3ccc(C)o3)=C(O)C(=O)N2c2nccs2)c1 (centres undefined)	.	78	.	.
Cn1c(-c2c(N)n(CCc3ccccc3)c3nc4ccccc4nc23)nc2ccccc21	.	44	.	.
CN1CC=C2C(C#N)=C(N)C(C#N)(C#N)[C@H](c3cccc(Cl)c3)C2C1 (some centres undefined)	.	64	.	.
CCc1ccc2nc(NC(=O)c3ccc4c(=O)[nH]c(CN5CCOCC5)nc4c3)sc2c1	.	.	.	28
Cc1occc1-c1nnc(SCC(=O)c2cc3ccccc3oc2=O)o1	.	.	.	.
Cc1ccc(NC(=O)CSc2nnc(C)n2-c2ccccc2)cc1	.	.	.	.
CN1CC=C2C(C#N)=C(N)C(C#N)(C#N)[C@H](c3cccs3)[C@H]2C1	.	58	.	.
C=CCN1C(=O)S/C(=C\c2ccc(N3CCOCC3)cc2C)C1=O	.	39	.	.
COc1cc(C2C(C#N)=C(N)OC3=C2C(=O)CCC3)c([N+](=O)[O-])cc1OC (centres undefined)	.	48	.	.
CCOC(=O)/C(C#N)=C\C=C1C=CN(C)C=C1	.	130[fluorescence artefact?]	.	.
Cc1nc2n(n1)C(c1ccccc1)C1=C(CC(c3ccco3)CC1=O)N2 (centres undefined)	.	.	.	.
O=C(CSc1nc2ccccc2s1)c1cc2ccccc2o1	.	.	.	.
COc1ccc(CN2CCN(C(=O)c3ccco3)CC2)cc1	.	.	.	37
SMILES	LYP act	Rev-RRE block	FAK inh	LYP inh 2
Cc1cc(=O)[nH]c(-n2[nH]c3c(c2=O)CCCC3)n1	.	.	.	.
Cc1ccc2nc(Cl)c(CN(C(=O)c3cnccn3)C3CCCCC3)cc2c1	.	.	.	.
CC(C)COC(=O)c1cccc2c1-c1ccccc1/C2=N\O	.	.	55	.
CCOc1ccc(CNn2nnnc2N)cc1	.	.	.	.
Cc1cc(C)c(NC(=O)CN2C(=O)NC3(CCCCC3)C2=O)c(Cl)c1	.	.	.	.
CCN1C(=O)/C(=C/C=C2/SCCN2C)SC1=S	.	129[fluorescence artefact?]	.	.
O=C(COC(=O)Cn1c(C(F)(F)F)nc2ccccc21)Nc1ccc2c(c1)OCCO2	.	.	.	.
CCN1CCc2nc(NC(=O)c3ccccc3)sc2C1	.	.	.	.
COc1ccc(NS(=O)(=O)c2ccc(NC(=O)c3cnn4c(C(F)F)cc(-c5ccc(C)cc5)nc34)cc2)cc1	.	.	.	.
CCN1CCc2c(sc(N)c2C(N)=O)C1	.	63	.	.
CCOc1ccccc1NC(=O)CN(c1ccc(C)cc1)S(=O)(=O)c1c(C)noc1C	.	.	.	27
CCN1CC2=C(OC(N)=C(C#N)C2c2cccs2)/C(=C/c2cccs2)C1 (centres undefined)	.	42	.	.
Cc1ccc(C(=O)/C=C/c2ccccc2)o1	.	80	.	.
CCOC(=O)c1sc2cc([N+](=O)[O-])cc(SCC(C)C)c2c1N	.	62	.	.
CONC(=O)C1CCN(C(=O)OCc2ccccc2)CC1	.	.	.	.
N#C/C(C(=O)c1ccccc1)=C1/SC=C(N)N1c1ccccc1	.	118[fluorescence artefact?]	.	.
O=C(CCc1ccccc1)NNC(=S)NC(=O)c1ccc(Cl)cc1	.	.	.	.
CC(=C\C(=O)O)/C(=C/c1ccccc1)C(=O)O	.	.	.	.
CC(C)c1ccc(-c2nc(N3CCCCCC3)nc3n[nH]c(N)c23)cc1	.	.	.	.
N#CC1=C(SCC(=O)c2cc3ccccc3oc2=O)NC(=O)C(C#N)C12CCCC2 (centres undefined)	.	113[fluorescence artefact?]	.	.
CCN(CC)c1ccc(/C=C/c2nc3ccccc3s2)cc1	.	123[fluorescence artefact?]	.	.
CCCCCn1nc(-c2ccccc2)c2nc3ccccc3nc21	.	90[fluorescence artefact?]	.	.
CC(C)c1ccc(C2C3CSCC=C3C(C#N)=C(N)C2(C#N)C#N)cc1 (centres undefined)	.	.	.	.
O=[N+]([O-])CC(=Nc1ccc(Cl)cc1)N/N=C\c1oc(O)c2ccccc12	.	.	.	.
N#Cc1c(N)n(CCc2ccc(F)cc2)c2nc3ccccc3nc12	.	.	.	.
SMILES	LYP act	Rev-RRE block	FAK inh	LYP inh 2
O=C(CN(Cc1ccco1)C(=O)c1ccccc1)Nc1ccc(Cl)c(Cl)c1	.	.	.	.
CC1CCc2c(sc3nc(SCC(=O)NCc4ccco4)nc(N)c23)C1 (centres undefined)	.	.	.	.
COCCCNC(=O)c1sc2ncnc(N3CCc4ccccc4C3)c2c1C	.	.	23	.
Cc1cc(/C=N/n2cnnc2)c(C)n1-c1cccc(Cl)c1	.	.	.	.
Cc1nn(-c2ccccc2)c(C)c1C(=O)OC/C(O)=C(\C#N)c1nc2ccccc2[nH]1	.	40	.	.
COc1ccc(N=C2NC(=O)S/C2=C\c2ccc(N(C)C)cc2)cc1	.	117[fluorescence artefact?]	.	.
COc1cccc(C(=O)COC(=O)C(C)N2C(=O)C3C4C=CC(C4)C3C2=O)c1 (centres undefined)	.	.	.	.
Cc1c(O)c(CN2CCCC2)cc2c3c(c(=O)oc12)CCC3	.	.	.	.
Cc1ccccc1Cn1ccc(NC(=O)CCSc2nc(-c3ccco3)cc(C(F)(F)F)n2)n1	.	.	.	25
CCSC1=N/C(=C\c2ccc(C(=O)O)cc2)C(=O)S1	.	.	.	.
C/C(=N\NS(=O)(=O)c1ccc(Cl)cc1)c1ccc(O)cc1	.	.	.	.
CCn1nc(-c2ccccc2)c2nc3ccccc3nc21	.	90[fluorescence artefact?]	.	.
O=C(CSc1nc2ccccc2[nH]1)Nc1ccc2c(c1)OCCO2	.	.	.	.
Cc1ccc(OCCOCCn2ccnc2)c(Br)c1	.	.	.	.
CNc1ccc(Br)cc(C(=O)/C=C/c2cccc(OC)c2OC)c1=O	.	65	.	.
Cc1cc(C)n(-c2nc(N(c3ccccc3)c3ccccc3)nc(-n3nc(C)cc3C)n2)n1	.	.	.	.

High-throughput results (PubChem BioAssay)
